The record followed here is ChEMBL document CHEMBL1154331, “Allenyl and alkynyl phenyl ethers from the endolichenic fungus Neurospora terricola” (J Nat Prod, 2009).

Test [1] has as its system MCF7. Nature of the test: Cytotoxicity against human MCF7 cells after 48 hrs by MTT assay. Format: functional, cell-based. The note with it: MCF7, 48 h. Put shortly: (§1)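 Run in triplicate; 10^4 cells per well, attached overnight. Cells exposed 4 h at 37 °C, 5% CO2, to compounds serially diluted from 10 mg/mL DMSO stocks (vehicle wells 0.2% DMSO in medium), then medium changed to fresh DMEM and grown a further 48 h. MTT at 0.5 mg/mL added for 3 h at 37 °C in the dark; formazan dissolved in DMSO, absorbance read at 540 nm.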
(In general: Formazan colour is commonly taken as a measure of viable cells.)

Test [2] relates to HeLa. The test is described as follows: Cytotoxicity against human HeLa cells after 48 hrs by MTT assay. The test is classed as functional, cell-based. A digest of the protocol:
as §1

Consider `C=C=CCOc1ccc(CO[C@@H]2O[C@H](CO)[C@@H](O)[C@H](O)[C@@H]2O)cc1` [TERRICOLLENE B], for which the IC50 in test [1] and in test [2] was greater than 118 µM throughout.
Consider `C#C[C@H](O)COc1ccc(COC(C)=O)cc1`, for which the 50% inhibitory concentration (IC50) in test [1] and in test [2] was greater than 171 µM throughout.
For `C=C=CCOc1ccc(CO[C@@H]2O[C@H](CO)[C@@H](O)[C@H](O)[C@H]2O)cc1` [TERRICOLLENE A], the half-maximal inhibitory concentration (IC50) – broadly, the concentration that inhibits the measured activity by half – in test [1] was determined as 59.2 µM; in test [2] it was 53.3 µM.
Turning to `C=C=CCOc1ccc(CO)cc1` [TERRICOLLENE C], the IC50 was 114 µM in test [1] and 85.2 µM in test [2].
For `C#C[C@H](O)COc1ccc(COC)cc1`, the values for the IC50 in test [1] and in test [2] were 116 µM and 92.6 µM, respectively.
On to `O=c1[nH]cc(F)c(=O)[nH]1` [FLUOROURACIL], for which, in test [2], the midpoint of inhibition, the IC50, lay at 10 µM.
As for `C#C[C@H](O)COc1ccc(CO)cc1` [TERRICOLYNE], the IC50 in test [1] and in test [2] was greater than 200 µM each time.
